One block for each molecule: values may come before it.
Key:
[1] = Displacement of [3H]kainate from kainate receptor in rat cortical membrane; assay type: cell membranes
[2] = Displacement of [3H]AMPA from AMPA receptor in rat cortical membrane in presence of cyclothiazide; assay type: cell membranes
[3] = test system: Mus musculus; experiment: Anticonvulsant activity in ip dosed mouse assessed as inhibition of MES-induced tonic seizures; assay type: functional
[4] = Antagonist activity at AMPA receptor in rat cortical membrane assessed as inhibition of AMPA-induced membrane current; assay type: functional, cell membranes
[5] = test system: Mus musculus; experiment: Anticonvulsant activity in ip dosed DBA2 mouse assessed as inhibition of sound-induced clonic seizures; assay type: functional
[6] = Displacement of [3H]AMPA from AMPA receptor in rat cortical membrane; assay type: cell membranes
[7] = target: Glutamate NMDA receptor; experiment: Inhibition of NMDA receptor glycine site from rat cortical membrane
[8] = target: Glutamate NMDA receptor; experiment: Inhibition of NMDA receptor glutamate site from rat cortical membrane
[9] = test system: Mus musculus; experiment: Anticonvulsant activity in po dosed mouse assessed as inhibition of MES-induced tonic seizures; assay type: functional
How it was run: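 Mice were dosed orally 2 h before maximal electroshock. The read-out was protection from tonic convulsions, and an ED50 was derived.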

[10] = organism: Meriones unguiculatus; experiment: Neuroprotective activity against middle cerebral artery occlusion-induced focal cerebral ischemia in Mongolian gerbils assessed survival of hippocampal CA1 neurons; assay type: functional
[11] = test system: Meriones unguiculatus; experiment: Neuroprotective activity against middle cerebral artery occlusion-induced focal cerebral ischemia in Mongolian gerbils assessed as reduction in infarct volume at 6 mg/kg, iv bid; assay type: functional; design: scale not given: the % may be the effect or the level left
[12] = organism: Homo sapiens; experiment: Toxicity in human assessed as ataxia; assay type: organism-based; details: in vivo
[13] = organism: Homo sapiens; experiment: Toxicity in human assessed as dizziness; assay type: organism-based; details: in vivo
[14] = test system: Rattus norvegicus; experiment: Neuroprotective effect against middle cerebral artery occlusion-induced focal cerebral ischemia in spontaneously hypertensive rat at 20 mg/kg, iv after 3 hrs of occlusion; assay type: functional
[15] = test system: Rattus norvegicus; experiment: Neuroprotective effect against middle cerebral artery occlusion-induced focal cerebral ischemia in spontaneously hypertensive rat at 20 mg/kg, iv after 2 hrs of occlusion; assay type: functional
[16] = test system: Rattus norvegicus; experiment: […] effect against middle cerebral artery occlusion-induced focal cerebral ischemia in spontaneously hypertensive rat assessed as reduction in infarct volume at 20 mg/kg, iv after 2 hrs of occlusion; assay type: functional; design: scale not given: the % may be the effect or the level left
[17] = target: T1, Solute carrier family 22 member 6 (Homo sapiens, UniProt Q4U2R8); experiment: Inhibition of human OAT1
T1 sequence (Q4U2R8 whole entry): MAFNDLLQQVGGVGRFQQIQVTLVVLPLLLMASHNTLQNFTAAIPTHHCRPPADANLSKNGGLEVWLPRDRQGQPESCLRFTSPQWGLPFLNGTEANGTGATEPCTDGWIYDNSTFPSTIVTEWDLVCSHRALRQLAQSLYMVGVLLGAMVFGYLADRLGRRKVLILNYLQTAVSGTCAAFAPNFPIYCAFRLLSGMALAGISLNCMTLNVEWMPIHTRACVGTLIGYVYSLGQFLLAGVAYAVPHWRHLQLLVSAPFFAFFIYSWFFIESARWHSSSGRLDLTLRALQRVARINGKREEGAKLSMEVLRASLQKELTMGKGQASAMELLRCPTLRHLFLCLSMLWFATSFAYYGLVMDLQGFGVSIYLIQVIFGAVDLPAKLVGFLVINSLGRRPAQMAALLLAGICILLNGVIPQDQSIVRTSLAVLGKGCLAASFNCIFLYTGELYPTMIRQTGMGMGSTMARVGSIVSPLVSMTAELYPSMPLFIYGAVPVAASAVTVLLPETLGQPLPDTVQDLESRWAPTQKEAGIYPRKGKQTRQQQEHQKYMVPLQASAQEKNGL

[18] = target: T2, Organic anion transporter 3 (Homo sapiens, UniProt Q8TCC7); experiment: Inhibition of human OAT3
T2 sequence (Q8TCC7 whole entry): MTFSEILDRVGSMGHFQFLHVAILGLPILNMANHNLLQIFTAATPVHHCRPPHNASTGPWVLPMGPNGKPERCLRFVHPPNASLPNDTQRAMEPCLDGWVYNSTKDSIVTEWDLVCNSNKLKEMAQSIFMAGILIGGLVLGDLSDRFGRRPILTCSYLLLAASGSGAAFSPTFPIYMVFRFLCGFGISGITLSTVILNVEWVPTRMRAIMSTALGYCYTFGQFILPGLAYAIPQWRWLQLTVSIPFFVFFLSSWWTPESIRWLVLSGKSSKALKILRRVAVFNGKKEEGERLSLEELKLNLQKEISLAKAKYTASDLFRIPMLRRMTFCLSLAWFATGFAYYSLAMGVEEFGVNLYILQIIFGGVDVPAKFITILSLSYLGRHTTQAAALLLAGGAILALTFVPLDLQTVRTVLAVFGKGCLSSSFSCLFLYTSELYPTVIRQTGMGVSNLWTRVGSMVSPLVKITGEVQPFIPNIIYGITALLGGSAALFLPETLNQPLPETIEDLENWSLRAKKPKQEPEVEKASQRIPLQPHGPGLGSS

[19] = target: T3, Solute carrier family 22 member 11 (Homo sapiens, UniProt Q9NSA0); experiment: Inhibition of human OAT4
T3 sequence (Q9NSA0 whole entry): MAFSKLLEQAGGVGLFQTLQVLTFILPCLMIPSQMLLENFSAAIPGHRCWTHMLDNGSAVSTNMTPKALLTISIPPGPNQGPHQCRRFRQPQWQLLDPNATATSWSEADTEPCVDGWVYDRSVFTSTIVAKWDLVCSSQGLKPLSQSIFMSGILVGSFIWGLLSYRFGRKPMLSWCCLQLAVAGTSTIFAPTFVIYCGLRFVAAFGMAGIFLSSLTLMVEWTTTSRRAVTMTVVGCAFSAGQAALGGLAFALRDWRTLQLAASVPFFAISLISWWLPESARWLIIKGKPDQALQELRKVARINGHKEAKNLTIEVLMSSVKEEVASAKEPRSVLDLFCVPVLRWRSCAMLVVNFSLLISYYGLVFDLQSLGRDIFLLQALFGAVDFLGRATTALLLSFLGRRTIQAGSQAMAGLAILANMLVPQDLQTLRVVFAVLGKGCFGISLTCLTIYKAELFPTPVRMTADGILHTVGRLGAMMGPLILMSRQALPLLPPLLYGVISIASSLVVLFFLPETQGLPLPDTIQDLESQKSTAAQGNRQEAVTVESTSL

[20] = target: Glutamate NMDA receptor; experiment: Displacement of [3H](E)-3-(2-carboxy-2-phenylvinyl)-4,6-dichloro-1H-indole-2-carboxylic acid from NMDA receptor glutamate site from rat cortical membrane
[21] = target: Glutamate receptor ionotropic, kainate 1 (Homo sapiens) (UniProt P39086); experiment: Binding affinity to GluR5
[22] = target: T4, Glutamate receptor ionotropic, kainate 2 (Homo sapiens, UniProt Q13002); experiment: Binding affinity to GluR6
[23] = target: Glutamate receptor ionotropic, kainate 3 (Homo sapiens, UniProt Q13003); experiment: Binding affinity to GluR7
[24] = organism: Meriones unguiculatus; experiment: Neuroprotective activity against middle cerebral artery occlusion-induced focal cerebral ischemia in Mongolian gerbils assessed as reduction in infarct volume in cortex; assay type: functional; design: scale not given: the % may be the effect or the level left
[25] = organism: Meriones unguiculatus; experiment: Neuroprotective activity against middle cerebral artery occlusion-induced focal cerebral ischemia in Mongolian gerbils assessed as reduction in infarct volume in hemesphere; assay type: functional; design: scale not given: the % may be the effect or the level left
[26] = organism: Felis catus; experiment: Neuroprotective activity against middle cerebral artery occlusion-induced focal cerebral ischemia in cat assessed as reduction in infarct volume in hemesphere; assay type: functional; design: scale not given: the % may be the effect or the level left
[27] = organism: Felis catus; experiment: Neuroprotective activity against middle cerebral artery occlusion-induced focal cerebral ischemia in cat assessed as reduction in infarct volume in cortex; assay type: functional; design: scale not given: the % may be the effect or the level left
[28] = organism: Homo sapiens; experiment: Toxicity in human assessed as occurance of systemic allodynia; assay type: organism-based; details: in vivo
[29] = organism: Homo sapiens; experiment: Toxicity in human assessed as hazy vision; assay type: organism-based; details: in vivo
[30] = organism: Homo sapiens; experiment: Toxicity in human assessed as sedation; assay type: organism-based; details: in vivo
[31] = target: T4, Glutamate receptor ionotropic, kainate 2; details: 10 uM
[32] = test system: Rattus norvegicus; experiment: Neuroprotective effect against middle cerebral artery occlusion-induced focal cerebral ischemia in iv dosed spontaneously hypertensive rat brain after 1 to 5 hrs of occlusion; assay type: functional
[33] = test system: Rattus norvegicus; experiment: Anticonvulsant activity in ip dosed rat assessed as inhibition of MES-induced tonic seizures; assay type: functional

T4 sequence (Q13002 whole entry): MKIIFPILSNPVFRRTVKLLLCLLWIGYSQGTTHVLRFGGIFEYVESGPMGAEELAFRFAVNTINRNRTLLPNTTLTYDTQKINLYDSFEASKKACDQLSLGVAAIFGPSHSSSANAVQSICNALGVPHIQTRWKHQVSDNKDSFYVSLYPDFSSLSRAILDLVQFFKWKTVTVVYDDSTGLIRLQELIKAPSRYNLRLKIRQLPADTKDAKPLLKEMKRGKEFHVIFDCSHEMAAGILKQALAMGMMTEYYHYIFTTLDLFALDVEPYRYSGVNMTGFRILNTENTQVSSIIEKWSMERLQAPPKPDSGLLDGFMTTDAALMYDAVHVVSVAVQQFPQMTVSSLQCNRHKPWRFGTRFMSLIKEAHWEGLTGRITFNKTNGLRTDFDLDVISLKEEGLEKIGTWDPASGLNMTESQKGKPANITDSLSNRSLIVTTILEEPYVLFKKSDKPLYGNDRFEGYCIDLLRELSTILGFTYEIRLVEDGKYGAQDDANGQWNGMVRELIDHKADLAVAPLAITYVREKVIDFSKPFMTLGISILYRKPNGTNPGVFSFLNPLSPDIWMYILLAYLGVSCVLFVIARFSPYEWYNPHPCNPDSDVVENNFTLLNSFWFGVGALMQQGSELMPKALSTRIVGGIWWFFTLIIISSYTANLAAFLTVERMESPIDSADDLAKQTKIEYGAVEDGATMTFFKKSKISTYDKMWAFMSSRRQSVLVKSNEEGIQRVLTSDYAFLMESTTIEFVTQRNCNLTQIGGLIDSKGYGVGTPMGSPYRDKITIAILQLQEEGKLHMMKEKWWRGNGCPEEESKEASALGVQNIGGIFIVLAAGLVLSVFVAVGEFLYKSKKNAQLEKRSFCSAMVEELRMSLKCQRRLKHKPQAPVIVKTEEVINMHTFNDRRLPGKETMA
Sequence of Glutamate receptor ionotropic, kainate 1 (Homo sapiens) (P39086 whole entry): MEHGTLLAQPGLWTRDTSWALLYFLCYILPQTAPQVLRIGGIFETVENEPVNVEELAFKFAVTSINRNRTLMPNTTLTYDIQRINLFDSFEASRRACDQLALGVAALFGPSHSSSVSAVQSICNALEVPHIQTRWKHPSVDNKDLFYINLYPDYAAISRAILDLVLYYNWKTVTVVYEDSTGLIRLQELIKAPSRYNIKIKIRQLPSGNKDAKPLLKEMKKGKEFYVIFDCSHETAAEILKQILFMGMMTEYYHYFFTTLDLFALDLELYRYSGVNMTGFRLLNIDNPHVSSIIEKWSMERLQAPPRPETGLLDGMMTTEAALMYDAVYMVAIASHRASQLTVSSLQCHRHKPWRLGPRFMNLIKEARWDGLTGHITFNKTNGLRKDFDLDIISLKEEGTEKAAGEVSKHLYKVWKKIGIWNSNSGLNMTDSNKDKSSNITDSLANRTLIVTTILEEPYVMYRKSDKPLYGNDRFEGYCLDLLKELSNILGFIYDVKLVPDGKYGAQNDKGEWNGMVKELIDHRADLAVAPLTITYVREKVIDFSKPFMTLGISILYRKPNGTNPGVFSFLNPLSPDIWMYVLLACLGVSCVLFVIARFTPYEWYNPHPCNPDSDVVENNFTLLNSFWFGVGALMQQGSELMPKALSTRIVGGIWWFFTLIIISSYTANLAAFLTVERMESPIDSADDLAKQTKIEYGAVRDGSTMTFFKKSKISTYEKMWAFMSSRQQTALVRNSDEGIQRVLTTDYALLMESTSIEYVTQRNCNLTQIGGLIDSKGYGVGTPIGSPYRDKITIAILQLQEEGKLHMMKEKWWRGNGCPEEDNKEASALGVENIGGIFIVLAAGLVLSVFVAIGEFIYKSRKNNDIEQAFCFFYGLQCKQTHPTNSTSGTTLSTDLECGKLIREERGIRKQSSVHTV
Sequence of Glutamate receptor ionotropic, kainate 3 (Q13003 whole entry): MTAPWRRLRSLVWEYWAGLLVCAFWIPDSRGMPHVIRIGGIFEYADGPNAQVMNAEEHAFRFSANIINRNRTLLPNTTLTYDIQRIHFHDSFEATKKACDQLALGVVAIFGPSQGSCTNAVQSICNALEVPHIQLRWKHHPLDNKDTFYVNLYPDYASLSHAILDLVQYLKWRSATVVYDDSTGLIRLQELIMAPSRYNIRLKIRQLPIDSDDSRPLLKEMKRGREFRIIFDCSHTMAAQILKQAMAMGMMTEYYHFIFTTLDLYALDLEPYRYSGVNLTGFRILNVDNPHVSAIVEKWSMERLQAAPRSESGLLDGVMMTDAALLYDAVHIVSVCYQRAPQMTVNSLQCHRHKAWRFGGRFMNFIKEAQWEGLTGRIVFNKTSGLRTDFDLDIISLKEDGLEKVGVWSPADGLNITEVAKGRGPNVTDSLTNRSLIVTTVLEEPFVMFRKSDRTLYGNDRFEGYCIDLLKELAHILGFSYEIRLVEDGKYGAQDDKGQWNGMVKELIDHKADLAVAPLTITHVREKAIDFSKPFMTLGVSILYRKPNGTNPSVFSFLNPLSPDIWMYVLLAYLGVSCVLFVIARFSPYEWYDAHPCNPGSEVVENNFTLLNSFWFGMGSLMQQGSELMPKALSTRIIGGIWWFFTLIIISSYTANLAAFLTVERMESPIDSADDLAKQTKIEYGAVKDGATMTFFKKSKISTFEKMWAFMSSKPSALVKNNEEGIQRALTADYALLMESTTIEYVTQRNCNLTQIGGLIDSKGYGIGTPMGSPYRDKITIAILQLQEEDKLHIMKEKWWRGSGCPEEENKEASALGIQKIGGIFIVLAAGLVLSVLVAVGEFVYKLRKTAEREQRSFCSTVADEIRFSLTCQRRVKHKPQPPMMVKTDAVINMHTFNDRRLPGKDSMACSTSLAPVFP

IC50 [1]: 81000 nM
IC50 [2]: 150 nM
Structure (SMILES): CN(C)S(=O)(=O)c1cc2c(N=O)c(O)[nH]c2c2c1CCCC2
ED50 [3]: 30 mg/kg

IC50 [6]: 300 nM
IC50 [1]: 1500 nM
IC50 [7]: 14000 nM
Structure (SMILES): N#Cc1cc2c(cc1[N+](=O)[O-])=NC(=O)C(=O)N=2

IC50 [6]: 2400 nM
Structure (SMILES): O=P(O)(O)CNCc1cc(Br)cc2nc(O)c(O)nc12

Ki [6]: 1600 nM
Structure (SMILES): Oc1nc2ccc(-n3ccnc3)cc2nc1O

Ki [6]: 96 nM
IC50 [1]: 4600 nM
IC50 [8]: > 100000 nM
IC50 [7]: > 100000 nM
IC50 [17]: 3000 nM
IC50 [18]: 6600 nM
IC50 [19]: 300000 nM
Structure (SMILES): O=C(O)Cn1c(=O)c(=O)[nH]c2cc([N+](=O)[O-])c(-n3ccnc3)cc21 [ZONAMPANEL]
Activity [14]: 35%
Activity [15]: 45%
Activity [16]: 55%

IC50 [6]: 170 nM
IC50 [20]: 32 nM
Structure (SMILES): C[C@H](NCc1cc([N+](=O)[O-])cc2nc(O)c(O)nc12)P(=O)(O)O

IC50 [6]: 1300 nM
Ki [6]: 680 nM
IC50 [1]: 28100 nM
Kb [21]: 200 nM
Ki [22]: > 100000 nM
Ki [23]: > 100000 nM
inhibition [31]: < 20%
Structure (SMILES): O=C(O)[C@@H]1C[C@H]2C[C@@H](CCc3nn[nH]n3)CC[C@H]2CN1 [TEZAMPANEL ANHYDROUS]
ED50 [3]: 2.9 mg/kg
Activity [24]: 31%
Activity [25]: 25%
Activity [26]: 18%
Activity [27]: 19%
Activity [28]: <= 58%
Activity [29]: 20%
Activity [30]: 15%

The next lines start with the molecule.

Structure (SMILES): CN(C)CCOc1ccccc1-c1nc(-c2ccccc2)no1 [IRAMPANEL]
IC50 [4]: 8500 nM
ED50 [5]: 23.4 mg/kg

Structure (SMILES): O=c1[nH]c2cc(-n3ccnc3)c([N+](=O)[O-])cc2[nH]c1=O [YM-90K]
Ki [6]: 84 nM
Ki [1]: 2200 nM
Ki [8]: > 100000 nM

Structure (SMILES): CC(=O)N1N=C(c2ccc(N)cc2)c2cc3c(cc2C[C@H]1C)OCO3 [TALAMPANEL]
ED50 [9]: 8.6 mg/kg
Activity [10]: 25%
Activity [11]: 47%
Activity [12]: 26%
Activity [13]: 52%

Structure (SMILES): Oc1nc2ccccc2nc1O
Ki [6]: > 100000 nM

Structure (SMILES): CCC1(C)CC(=O)NC(=O)C1 [BEMEGRIDE]
ED50 [9]: 23.9 mg/kg

Structure (SMILES): O=c1[nH]c2cc(C(F)(F)F)c(N3CCOCC3)cc2n(CP(=O)(O)O)c1=O [FANAPANEL]
IC50 [6]: 120 nM
IC50 [1]: 2500 nM
IC50 [8]: 2800 nM
IC50 [7]: 5150 nM
Activity [32]: 19%
ED50 [33]: 13 mg/kg

Reference: ChEMBL document CHEMBL1212813, “alpha-Amino-3-hydroxy-5-methyl-4-isoxazolepropionic acid (AMPA) antagonists: from bench to bedside” (J Med Chem, 2010)
